The values that follow come from ChEMBL document CHEMBL2434947, “Probing structural requirements of positive allosteric modulators of the M4 muscarinic receptor” (J Med Chem, 2013).

In test [1] the target is T1, Muscarinic acetylcholine receptor M4 (Homo sapiens) (UniProt P08173).
T1 sequence (whole entry): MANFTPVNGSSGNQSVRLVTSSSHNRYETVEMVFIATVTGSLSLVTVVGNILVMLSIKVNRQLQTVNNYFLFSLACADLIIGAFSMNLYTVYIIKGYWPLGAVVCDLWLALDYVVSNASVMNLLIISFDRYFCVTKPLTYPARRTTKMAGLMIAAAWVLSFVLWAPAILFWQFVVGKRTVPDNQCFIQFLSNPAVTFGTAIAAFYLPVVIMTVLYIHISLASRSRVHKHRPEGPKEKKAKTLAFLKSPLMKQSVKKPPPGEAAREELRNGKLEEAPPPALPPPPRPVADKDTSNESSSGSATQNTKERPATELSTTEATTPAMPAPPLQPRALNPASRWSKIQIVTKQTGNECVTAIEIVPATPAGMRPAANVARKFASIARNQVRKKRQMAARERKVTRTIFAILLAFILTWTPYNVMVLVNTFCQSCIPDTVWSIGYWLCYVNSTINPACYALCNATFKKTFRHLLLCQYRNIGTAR
Briefly: Positive allosteric modulation of human muscarinic M4 receptor expressed in CHO Flp-In cells assessed as stimulation of acetylcholine-induced ERK1/2 phosphorylation incubated under green light condition by fluorescence assay relative to control. It counts as cell-based. The procedure, abridged: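 ERK1/2 phosphorylation in intact FlpIn-CHO cells stably expressing human M4 mAChR. Modulator was titrated at a fixed EC20 concentration of ACh to give empirical EC50 and Emax (EM′). The incubation time was taken from prior time-course assays of peak phosphorylation. Mean ± SEM from at least three experiments performed in duplicate.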

The target of test [2] is T1, Muscarinic acetylcholine receptor M4 (Homo sapiens). The test is described as follows: Displacement of [3H]NMS from human muscarinic M4 receptor expressed in CHO Flp-In cells after 4 hrs by scintillation counting analysis. It is filed as cell-based.
For test [3] the target is unchanged. Briefly: Binding affinity to human muscarinic M4 receptor expressed in CHO Flp-In cells. It is filed as cell-based. The procedure, abridged:
(§1)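 Intact FlpIn-CHO cells stably expressing human M4 mAChR; ERK1/2 phosphorylation read-out. A time course first set the incubation time of peak phosphorylation, and concentration-response curves were run at that time. Modulator was titrated against ACh. pKB (allosteric site affinity), τB and composite cooperativity αβ came from an operational model of allosterism. Mean ± SEM from at least three experiments in duplicate.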

The target in test [4] is T2, Muscarinic acetylcholine receptor M4 (Homo sapiens, UniProt P08173).
T2 sequence (P08173 whole entry): T1 sequence (whole entry)
The test is described as follows: Positive allosteric modulation of human muscarinic M4 receptor expressed in CHO Flp-In cells assessed as stimulation of acetylcholine-induced ERK1/2 phosphorylation incubated under green light condition by fluorescence assay. It is filed as cell-based. The procedure, abridged:
as §1

Test [5] has as its target T1, Muscarinic acetylcholine receptor M4 (Homo sapiens). The test is described as follows: Positive allosteric modulation of human muscarinic M4 receptor expressed in CHO Flp-In cells assessed as stimulation of acetylcholine-induced ERK1/2 phosphorylation incubated under green light condition by fluorescence assay.

Calls of active or inactive are those of the source. The calls are words filed in the database; no cut-off is given here.

For the compound `COc1ccc(CNC(=O)CSc2nc(C)cc(C)c2C#N)c(F)c1F`, the result in test [1] was inactive.
In the case of `Cc1cc(C)c(C#N)c(SCC(=O)NCc2cc(F)c(F)cc2F)n1`, the outcome in test [1] was inactive.
Take `Cc1cc(C)c(C#N)c(SCC(=O)NCc2cc(F)ccc2F)n1`: the outcome in test [1] was inactive.
Consider `COc1ccc(CNC(=O)c2sc3nc(C)cc(C)c3c2N)c(F)c1F`, for which the outcome in test [2] was inactive. For the same compound, in test [3], the Kb stood at 1880 nM and the pKb (usually the Kb on a negative log10 scale, so that one unit is a factor of ten) stood at 5.73. Further, the Emax (in general, the greatest response seen or fitted, relative to the assay's reference) in test [1] was 89%. Further, in test [4] (read-out: EC50), the EC50 (usually the concentration at which the effect is half-maximal) worked out at 240 nM.
The matching figures for `Cc1cc(C)c2c(N)c(C(=O)NCc3ccc(F)cc3)sc2n1`: “inactive”, 2520 nM, 5.6, 98% and 220 nM.
In test [3], `Cc1cc(C)c2c(N)c(C(=O)NCc3cc(F)ccc3F)sc2n1` showed a Kb of 1690 nM and a pKb of 5.77. In test [1], the Emax came to 85%. Also, the EC50 in test [4] (read-out: EC50) came to 130 nM.
Take `COc1ccc(CNC(=O)c2sc3nc(C)cc(C)c3c2N)c(F)c1`: in test [3], the Kb came to 1820 nM and the negative-log Kb (pKb) was 5.74. Besides, in test [1], the Emax is 56%. The EC50 in test [4] (read-out: EC50) turned out to be 350 nM.
Consider `COc1ccc(CNC(=O)c2sc3nc(C)cc(C)c3c2N)cc1OC.Cl`, for which the KB result in test [3] is “inactive”. The Emax entry in test [1] is “inactive”. For the same compound, in test [4], the EC50 entry is listed as “Not Active”. The outcome in test [5] was inactive.
Take `COc1ccc(CNC(=O)c2sc3nc(C)cc(C)c3c2N)cc1`: in test [2], the result was inactive. In addition, the Emax in test [1] was 85%.
As for `Cc1cc(C)c(C#N)c(SCC(=O)NCc2cccc(F)c2)n1`, in test [1], the outcome was inactive.
As for `COc1ccc(CNC(=O)c2sc3nc(C)cc(C)c3c2N)cc1F`, the result in test [2] was inactive. For the same compound, in test [3], the Kb amounted to 2580 nM and the pKb was determined as 5.59. Besides, the Emax in test [1] was 95%. In addition, the EC50 in test [4] (read-out: EC50) stood at 100 nM.
As for `COc1cc(CNC(=O)CSc2nc(C)cc(C)c2C#N)cc(OC)c1`, the outcome in test [1] was inactive.
For `COc1cc(CNC(=O)c2sc3nc(C)cc(C)c3c2N)cc(OC)c1OC.Cl`, the KB entry in test [3] is “inactive”. The Emax entry in test [1] is “inactive”. The concentration for a half-maximal effect (EC50) result in test [4] was “Not Active”. Moreover, the result in test [5] was inactive.
As to `Cc1cc(C)c2c(N)c(C(=O)NCc3cc(F)cc(F)c3F)sc2n1`, in test [3], the Kb was found to be 1290 nM and the pKb was 5.89. The Emax in test [1] was determined as 85%. The EC50 in test [4] (read-out: EC50) was found to be 140 nM.
Turning to `Cc1cc(C)c(C#N)c(SCC(=O)NCc2ccccc2F)n1`, the outcome in test [1] was inactive.
Turning to `COc1cccc(CNC(=O)c2sc3nc(C)cc(C)c3c2N)c1`, in test [3], the Kb was found to be 11400 nM and the pKb was 4.95. In addition, in test [1], the Emax was 92%. Moreover, the EC50 in test [4] (read-out: EC50) turned out to be 560 nM.
For the compound `COc1ccc(CNC(=O)CSc2nc(C)cc(C)c2C#N)cc1`, the outcome in test [1] was inactive.
In the case of `COc1cc(F)c(CNC(=O)c2sc3nc(C)cc(C)c3c2N)cc1F.Cl`, the KB result in test [3] is “inactive”. For the same compound, the Emax entry in test [1] was “inactive”. Moreover, in test [4], the EC50 result is on record as “Not Active”. The result in test [5] was inactive.
Regarding `Cc1cc(C)c2c(N)c(C(=O)NCc3cccc(F)c3)sc2n1`, the result in test [2] was inactive. In test [3], the Kb was 6240 nM and the negative-log Kb (pKb) stood at 5.21. The Emax in test [1] was found to be 98%. The half-maximal effective concentration (EC50) in test [4] (read-out: EC50) turned out to be 310 nM.
In the case of `COc1cc(CNC(=O)c2sc3nc(C)cc(C)c3c2N)cc(OC)c1.Cl`, the KB entry in test [3] was “inactive”. Moreover, the Emax entry in test [1] was “inactive”. Further, in test [4], the EC50 result is “Not Active”. Also, the result in test [5] was inactive.
With `Cc1cc(C)c2c(N)c(C(=O)NCc3cc(F)c(F)cc3F)sc2n1`, in test [3], the Kb amounted to 2320 nM and the pKb worked out at 5.63. In test [1], the Emax was 83%. Besides, the EC50 in test [4] (read-out: EC50) stood at 580 nM.
For the compound `Cc1cc(C)c2c(N)c(C(=O)NCc3ccccc3F)sc2n1`, in test [3], the Kb came out at 1170 nM and the pKb amounted to 5.93. Besides, in test [1], the Emax is 92%. Also, the EC50 in test [4] (read-out: EC50) worked out at 130 nM.
Consider `Cc1cc(C)c2c(N)c(C(=O)NCc3cccc(F)c3F)sc2n1`, for which the outcome in test [2] was inactive. In test [3], this compound showed a Kb of 1720 nM and a pKb of 5.76. Besides, the Emax in test [1] was 91%. Further, the EC50 in test [4] (read-out: EC50) is 110 nM.
With `COc1ccccc1CNC(=O)CSc1nc(C)cc(C)c1C#N`, the result in test [1] was inactive.
In the case of `COc1ccccc1CNC(=O)c1sc2nc(C)cc(C)c2c1N.Cl`, the KB result in test [3] is “inactive”. Besides, the Emax result in test [1] is “inactive”. Further, the EC50 entry in test [4] was “Not Active”. Also, in test [5], the outcome was inactive.
On to `COc1cccc(CNC(=O)CSc2nc(C)cc(C)c2C#N)c1`, for which the outcome in test [1] was inactive.
